# Assay results gathered from unrelated publications.
# Protocols differ between the studies behind these lines.
# Target: Carbonic anhydrase 2 (CA2, Homo sapiens, UniProt P00918)
# Read-out: enzyme activity
# Mode: inhibitor
# Technique: absorbance
Structure (SMILES),pH,IC50 [nM]
OCCOCCN1CCN(C(c2ccccc2)c2ccc(Cl)cc2)CC1 (centres unmarked),pH 7.4,18200
CS(=O)(=O)Nc1ccc(Nc2nc(-c3cc4cc(Br)ccc4oc3=O)cs2)cc1Oc1ccccc1,,380
CC1=C(/C=C/C(C)=C/C=C/C(C)=C\C(=O)O)C(C)(C)CCC1,pH 7.4,10900
NS(=O)(=O)c1ccc(-c2ccc(Nc3ccc(Cl)cc3)cc2)cc1,,2110
CN1CCN(c2nc(-c3cc4cc(Br)ccc4oc3=O)cs2)CC1,,4120
Cc1cccc(C)c1NC(=S)N/N=C/c1ccc(N2CCC(O)CC2)cc1,,424
NS(=O)(=O)c1cccc(Nc2nc(-c3cc4cc(Br)ccc4oc3=O)cs2)c1,,680
OC1CCN(c2ccc(/C=N/NC(=S)NC3CCCCC3)cc2)CC1,,465
C[C@H]1c2cccc(O)c2C(=O)C2=C(O)[C@]3(O)C(=O)C(C(N)=O)=C(O)[C@@H](N(C)C)[C@@H]3[C@@H](O)[C@@H]21,pH 7.4,14200
NS(=O)(=O)c1ccc(-c2ccc(Nc3ccc(F)c(Cl)c3)cc2)cc1,,380
OC1CCN(c2ccc(/C=N/NC(=S)NCCc3ccccc3)cc2)CC1,,641
